ChEMBL document CHEMBL4665780, “Synthesis of flutamide-conjugates” (Bioorg Med Chem Lett, 2020)

Columns and labels:
[1] = system: PC-3; assay: Anticancer activity against human PC-3 cells assessed as inhibition of cell growth incubated for 48 hrs by MTT assay; assay type: functional, cell-based; details: PC-3, 48 h
In short: (§1)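 MTT assay against a panel of human cancer lines (U-251 glioblastoma, PC-3 prostatic adenocarcinoma, K-562 chronic myelogenous leukemia, HCT-15 colorectal adenocarcinoma) and monkey kidney fibroblasts (COS-7). Cells were exposed to compounds for 48 h. IC50 (µM) came from MTT readings as the mean ± SD of two independent trials, each run in triplicate.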

[2] = system: U-251; assay: Anticancer activity against human U-251 cells assessed as inhibition of cell growth incubated for 48 hrs by MTT assay; assay type: functional, cell-based; details: U-251, 48 h; in short: as §1
[3] = system: HCT-15; assay: Anticancer activity against human HCT-15 cells assessed as inhibition of cell growth incubated for 48 hrs by MTT assay; assay type: functional, cell-based; details: HCT-15, 48 h; in short: as §1
[4] = system: COS-7; assay: Anticancer activity against African green monkey COS7 cells assessed as inhibition of cell growth incubated for 48 hrs by MTT assay; assay type: cell-based; details: Chlorocebus aethiops, COS-7, 48 h; in short: as §1
[5] = system: K562; assay: Anticancer activity against human K562 cells assessed as inhibition of cell growth incubated for 48 hrs by MTT assay; assay type: functional, cell-based; details: K562, 48 h; in short: as §1

For `CCCCCCCCCCCCOc1cc(OCCCCCCCCCCCC)cc(C(=O)NCCN)c1`, the IC50 [1] was > 1000 µM, the IC50 [2] was > 1000 µM and the IC50 [3] was > 1000 µM. The IC50 [4] was > 1000 µM and the IC50 [5] was > 1000 µM.
For `COC(=O)CN(C(=O)C(C)C)c1ccc([N+](=O)[O-])c(C(F)(F)F)c1`, the IC50 [1] was 19.1 µM, the IC50 [2] was 20.1 µM and the IC50 [3] was > 100 µM. The IC50 [4] was 12.1 µM and the IC50 [5] was 14.1 µM.
With `CC(C)C(=O)Nc1ccc([N+](=O)[O-])c(C(F)(F)F)c1` [FLUTAMIDE] the IC50 [1] was 20.3 µM, the IC50 [2] was 22.1 µM and the IC50 [3] was > 100 µM. It also gave an IC50 [4] of 51.5 µM and an IC50 [5] of 29.2 µM.
For `CCCCCCCCCCCCOc1cc(OCCCCCCCCCCCC)cc(C(=O)NCCNC(=O)CN(C(=O)C(C)C)c2ccc([N+](=O)[O-])c(C(F)(F)F)c2)c1`, the IC50 [1] was 13.3 µM, the IC50 [2] was 14.3 µM and the IC50 [3] was 19.2 µM. For the same molecule, the IC50 [4] was > 1000 µM and the IC50 [5] was 15.4 µM.
For `CCCCCCCCCCCCOc1cc(OCCCCCCCCCCCC)cc(C(=O)NCCN(CCC(=O)OC)CCC(=O)OC)c1`, the IC50 [1] was > 1000 µM, the IC50 [2] was > 1000 µM and the IC50 [3] was > 1000 µM. The IC50 [4] was > 1000 µM and the IC50 [5] was > 1000 µM.
With `CCCCCCCCCCCCOc1cc(OCCCCCCCCCCCC)cc(C(=O)OC)c1` the IC50 [1] was > 1000 µM, the IC50 [2] was > 1000 µM and the IC50 [3] was > 1000 µM. For the same molecule, the IC50 [4] was > 1000 µM and the IC50 [5] was > 1000 µM.
In the case of `CC(C)C(=O)N(CC(=O)NCCN)c1ccc([N+](=O)[O-])c(C(F)(F)F)c1`, the IC50 [1] is reported as 20.1 µM, the IC50 [2] is reported as 24.1 µM and the IC50 [3] is reported as > 100 µM. It also gave an IC50 [4] of 15.2 µM and an IC50 [5] of 18 µM.
Molecule `CCCCCCCCCCCCOc1cc(OCCCCCCCCCCCC)cc(C(=O)NCCN(CCC(=O)NCCNC(=O)CN(C(=O)C(C)C)c2ccc([N+](=O)[O-])c(C(F)(F)F)c2)CCC(=O)NCCNC(=O)CN(C(=O)C(C)C)c2ccc([N+](=O)[O-])c(C(F)(F)F)c2)c1` has an IC50 [1] of 7.16 µM, an IC50 [2] of 8.59 µM and an IC50 [3] of 22.4 µM. For the same molecule, the IC50 [4] was > 1000 µM and the IC50 [5] was 6.79 µM.
